The list is not random: actives were taken first. Their share in the collection is about 3.5%.
MrgX1 antagonist: human MrgX1 receptor antagonism, primary screen. AID 588676. B-score at 10 µM. MRGX1-HEK293 calcium flux, Fluo-4, BAM8-22 antagonism; active compounds read low. 310,000 compounds, 1.3% hits;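 active = calcium-response B-score plate-corrected more than 3 library SD below zero, starting fluorescence within 5 deviations, no agonist response on first addition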;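 note: peak minus trough fluorescence over baseline after final BAM8-22 challenge near maximal dose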
Target sequence (Q96LB2 whole entry, looked up): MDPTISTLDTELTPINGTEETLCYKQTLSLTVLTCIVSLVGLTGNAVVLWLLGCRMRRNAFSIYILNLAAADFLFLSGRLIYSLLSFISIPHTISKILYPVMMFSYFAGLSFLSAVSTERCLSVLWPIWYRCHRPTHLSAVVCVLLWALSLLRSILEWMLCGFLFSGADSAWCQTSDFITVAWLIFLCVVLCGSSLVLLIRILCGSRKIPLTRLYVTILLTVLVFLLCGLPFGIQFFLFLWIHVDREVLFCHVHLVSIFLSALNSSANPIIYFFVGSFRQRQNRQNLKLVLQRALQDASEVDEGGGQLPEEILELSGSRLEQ
MrgX1 agonist: human MrgX1 receptor agonism, primary screen; Q96LB2; MrgX1-HEK293 cells, Fluo-4 calcium fluorescence, agonist mode; active compounds read high; B-score at 10 µM; 310,000 compounds, 0.44% hits;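 active = calcium response B-score plate-corrected fluorescence ratio at least 3 library SD, with starting fluorescence B-score inside 5 SD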
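Assay system: MrgX1-expressing HEK293 cells / Amount: fifteen thousand cells per well / Doses: test compound in the initial addition of three / Timing: cells plated overnight, dye loaded 0.5 h 37 °C, 0.5 h room temperature / Technique: kinetic calcium dye fluorescence, Fluo-4 NW / Control set: positive and negative controls per plate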
RGS4 inh: inhibitors of human RGS4; P49798; HEK293 M3R/RGS4 inducible, Fluo-4 calcium flux; active compounds read high; triggered by carbachol at its EC20; B-score at 10 µM; 310,000 compounds, 0.45% hits;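 active = B-score, a plate-corrected calcium signal, over three deviations above library mean, with baseline fluorescence within five deviations of library mean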;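 note: RGS4 expression induced by doxycycline in cells with stable M3 receptor; B-score is computed from the integrated fluorescence ratio over baseline after carbachol; higher B-score means a larger calcium signal and so more RGS4 inhibition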
Target sequence (P49798 whole entry, looked up): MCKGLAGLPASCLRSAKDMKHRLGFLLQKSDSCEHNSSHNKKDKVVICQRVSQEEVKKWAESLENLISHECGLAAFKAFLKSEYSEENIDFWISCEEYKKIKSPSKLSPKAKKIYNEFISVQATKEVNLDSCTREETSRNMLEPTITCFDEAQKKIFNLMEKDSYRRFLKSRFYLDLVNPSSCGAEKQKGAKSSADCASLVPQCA
RGS4 act: RGS4 potentiation or activation; HEK293 M3R/inducible RGS4, carbachol calcium flux Fluo4; active compounds read low; B-score at 10 µM; 310,000 compounds, 0.92% hits; AID 463111;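 active = B-score of the integrated calcium signal more than 4 SD below the library mean, with starting fluorescence not abnormally high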;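 note: negative B-score means reduced calcium response which marks RGS4 activation or potentiation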
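Assay system: HEK293 FlpIn-TREx cells, stable M3R, doxycycline-inducible RGS4 / Probe or stimulus: carbachol, ECmax concentration / Times: overnight RGS4 induction, 30 min dye load 37 °C, 20 min compound RT / Signal: kinetic calcium fluorescence imaging with Fluo4-AM dye, 2 µM / Measure: Agonist-evoked peak-minus-minimum fluorescence over baseline, integrated ratio, B score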
MrgX1 allo act: human MrgX1 positive allosteric modulation, primary screen | 310,000 compounds, 0.63% hits | MrgX1-HEK293, Fluo-4 calcium flux, FDSS; active compounds read high | B-score at 10 µM | AID 588675 | Q96LB2;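 active = plate-corrected calcium response at least 3 library SD above typical, normal starting fluorescence, not activating the receptor alone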;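 note: compound read alongside a low EC10 to EC30 dose of BAM8-22 agonist; peak minus trough fluorescence over baseline measured at the second addition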
RGS4 block valid: RGS4 inhibitor validation; 1,700 compounds, 65% hits; calcium response, % at 10 µM; HEK293 M3R/RGS4, carbachol calcium Fluo-4 fluorescence; carbachol added at its EC20; 0 = buffer wells, 100 = carbachol control; shares compounds with RGS4 inh;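 active = duplicate-averaged calcium response above the buffer-only control mean plus 5 SD of those controls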;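 note: integrated fluorescence ratio F max minus min over baseline F0; higher response in RGS4-induced cells means RGS4 inhibition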
M3R Ca ctr: checks RGS4 inhibitor effects in non-induced HEK293 M3R cells | shares compounds with RGS4 inh | carbachol calcium Fluo-4; submaximal (EC20) carbachol stimulus; buffer wells 0%, carbachol control wells 100% | activity (percent), % at 10 µM | 1,900 compounds, 20% hits; call rule not given here;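 note: RGS4 induction absent so cells express M3R without RGS4; higher means more calcium signal and flags a non-specific hit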
M3R basal Ca ctr: second counter-screen for RGS4 inhibitors: non-induced cells without carbachol; 1,900 compounds, 22% hits; shares compounds with RGS4 inh; calcium response (agonist-mode artifact), % at 10 µM; HEK293 M3R/RGS4 non-induced, Fluo-4 calcium, no carbachol; normalised: buffer wells 0%, carbachol wells 100%; AID 493001;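 active = duplicate-averaged calcium rise in uninduced cells above buffer wells' mean plus 5 SD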
* hit, by the source's call; i = inactive; x = no result shown.

SMILES	MrgX1 antagonist	MrgX1 agonist	RGS4 inh	RGS4 act	MrgX1 allo act	RGS4 block valid	M3R Ca ctr	M3R basal Ca ctr
CC(C)[N+]1(C)[C@@H]2CC[C@H]1CC(OC(=O)C(CO)c1ccccc1)C2 (stereo partly drawn)	i	i	i	i	i	x	x	x
COc1ccc(CCNC(=O)CSc2ccccc2)cc1OC	i	i	i	i	i	x	x	x
CCOc1ccc2nc(Cl)c(/C=C/C(=O)c3ccco3)cc2c1	i	i	9.5*	i	i	i	40%*	i
Cc1ccc(Cn2nnc3c(=O)[nH]c(C4CCN(C(=O)Cc5cccs5)CC4)nc32)cc1	i	i	i	i	i	x	i	i
COc1cc([N+](=O)[O-])cc(/C=N/NC(=O)C(O)(c2ccccc2)c2ccccc2)c1O	i	i	i	i	i	x	x	x
O=C(/C=C/c1ccco1)Nc1nc(-c2ccccn2)cs1	i	i	12*	i	i	22%*	i	i
CC(=O)Nc1ccc(Nc2cc(C)nc3c(-c4ccccc4)c(C)nn23)cc1	i	i	8.6*	i	i	13%*	i	i
NS(=O)(=O)c1ccc(NC(=O)COC(=O)c2cnccn2)cc1	i	i	i	i	i	x	x	x
O=[N+]([O-])c1cc2c(cc1Br)CCN2	i	i	i	i	i	x	x	x
C=CCNc1nnc(SC2CC(=O)N(c3ccc(OC)cc3)C2=O)s1 (stereo not drawn)	i	i	5.7*	i	i	9.0%*	i	i
Cc1cc2cc(C(c3nnnn3Cc3ccccc3)N3CCc4ccccc43)c(=O)[nH]c2cc1C (stereo not drawn)	i	i	i	i	i	x	i	7.0%*
O=c1c2cc(Cl)cc(Cl)c2nc2n1CCC2	i	i	i	i	i	x	x	x
Cc1ccc(C2C(C#N)=C3N=C(N)c4ccccc4N3C3=C2C(=O)CCC3)cc1 (stereo not drawn)	i	i	i	i	i	x	i	i
Cc1ccc(N2C(=O)N3[C@H]4c5ccccc5OC[C@@H]4[C@@H](c4ccccc4)[C@@]3(C)C2=O)cc1	i	i	i	i	i	x	x	x
c1csc(C2Nc3cccc4cccc(c34)N2)c1	i	i	6.1*	i	i	i	i	i
COc1ccc(C(C[N+](=O)[O-])c2c(C)[nH]n(-c3ccccc3)c2=O)cc1 (stereo not drawn)	i	40*	28*	i	i	54%*	84%*	21%*
CCOc1ccc2[nH]c(SCC(=O)OC)c([N+](=O)[O-])c2c1	-4.8*	i	7.6*	i	i	18%*	i	49%*
CC1(C)Cc2c(C#N)c(N3CCCC3)nc(-c3ccco3)c2CO1	i	i	8.5*	i	i	6.0%*	i	13%*
O=C1/C(=C/c2ccc([N+](=O)[O-])cc2)C=C(c2ccccc2)N1c1ccccc1	i	i	i	i	i	i	i	i
O=C(CSc1nc2ccccc2c(=O)n1-c1ccc(Cl)cc1)c1ccco1	i	i	i	i	i	x	x	x
CCOC(=O)c1sc(N2C(=O)C(O)=C(C(=O)c3ccco3)C2c2cccc([N+](=O)[O-])c2)nc1C (stereo not drawn)	i	i	i	i	i	i	i	i
COc1ccc(/C=C2\OC(=S)N(C)C2=O)cc1	i	i	i	i	i	x	x	x
CCOC(=O)[C@@H]1[C@H]2COc3ccccc3[C@@H]2N2C(=O)N(c3cccc(F)c3)C(=O)[C@]12C	i	i	i	i	i	i	i	i
C=CCNc1ncnc2c1ncn2C1OC(CO)C(O)C1O (stereo not drawn)	i	i	4.8*	i	i	18%*	67%*	i
Cc1ccc(Nc2nc(N)c3ccccc3n2)cc1C	i	i	i	i	i	i	i	i
SMILES	MrgX1 antagonist	MrgX1 agonist	RGS4 inh	RGS4 act	MrgX1 allo act	RGS4 block valid	M3R Ca ctr	M3R basal Ca ctr
CC1=CC(C)(C)N2C(=O)C3(C(C#N)=C(N)Oc4cc(O)ccc43)c3c(C)c(C)cc1c32 (stereo not drawn)	i	i	5.9*	i	i	29%*	i	i
CN(C)/C=C1/N=C(c2ccccc2)OC1=O	i	i	i	i	i	x	x	x
O=C(N/C(=C/c1cccc(Br)c1)c1nc(=S)[nH][nH]1)c1ccccc1	i	i	7.2*	i	i	45%*	i	96%*
CC(C)c1ccc(/C=C(\NC(=O)c2ccccc2)C(=O)NCCCN2CCOCC2)cc1	i	i	i	i	i	x	x	x
CC1=NN(c2ccccc2)C(=O)/C1=C/c1ccc(-c2ccc(C)c(C(=O)O)c2)o1	i	i	17*	i	i	74%*	i	i
Cc1ccc(NC(=O)C2=C(c3ccccc3)S(=O)(=O)CCS2(=O)=O)cc1	i	i	15*	i	i	28%*	i	16%*
COc1ccc(S(=O)(=O)Nc2ccc(O)c3ccccc23)cc1	i	i	6.8*	i	i	10%*	i	i
O=C(CSc1nnc(CNC(=O)c2ccc(F)cc2)o1)Nc1ccc2c(c1)OCCO2	i	i	i	i	i	x	x	x
O=C(CC1Nc2ccccc2NC1=O)Nc1cc(Cl)cc(Cl)c1 (stereo not drawn)	i	i	15*	i	i	24%*	i	18%*
O=C(O)CCCN1C(=O)/C(=C\c2ccc(-c3nc4ccccc4s3)o2)SC1=S	-8*	i	21*	-7.9*	i	14%*	i	126%*
O=C(CSc1ncn[nH]1)N1N=C2/C(=C/c3ccccc3)CCCC2C1c1ccccc1 (stereo not drawn)	i	i	5.1*	i	i	10%*	i	i
CCOC(=O)c1ccc(Nc2nc(N)c3cc(OC)c(OC)cc3n2)cc1	i	i	i	i	i	x	x	x
CCCCCOC(=O)c1ccc(OC(=O)c2cncc(Br)c2)cc1	i	i	i	i	i	x	x	x
Cc1cc(C)cc(OCCCCn2cncn2)c1	i	i	i	i	i	x	x	x
CCOC(=O)[C@@H]1[C@H]2COc3ccccc3[C@@H]2N2C(=O)N(c3ccc(OC)cc3)C(=O)[C@@]12C	i	i	i	i	i	i	i	i
Cc1ccc(/C=N/NC(=O)Cc2c[nH]c3ccccc23)c(C)c1	i	i	6.9*	i	i	31%*	i	42%*
